# Experimental data from PubChem BioAssay AID504485 (Sanford-Burnham Center for Chemical Genomics, 2011).
# The source made the active and inactive calls.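 The calls were made as follows: active = mean IC50 at or below 20 µM; inactive = the rest.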
# Test system: 697 B-cell NF-kB luciferase, PMA/ionomycin, 16 h
# Experiment: stimulated NF-kB reporter signal decrease, 697 cells – cell-based, luminescence, B-cell NF-kB inhibitor project, SAR follow-up (AID 504485)
# How it was run: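 Technique: luciferase luminescence with SteadyGlo reagent. Test system: human 697 B-cell line with NF-kB-driven luciferase reporter. Input: 15000 cells per well. Doses: dose series. Control set: DMSO and no-agonist wells. Timing: 1 h pretreatment, 16 h stimulation, 37 °C. Also added: PMA plus ionomycin stimulation of NF-kB.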
row,Compound,IC50
1,COc1cccc(-c2cc(=O)c3cc(NC(=O)c4ccc(N(C)C)cc4)ccc3[nH]2)c1,> 79 µM (inactive)
2,CCNC(=O)CCc1nc(-c2ccc(C(C)C)cc2)no1,0.32 µM
3,CCNC(=O)CCc1nc(-c2c(Cl)cccc2Cl)no1,> 79 µM (inactive)
4,CCOc1ccc(-c2nc(CSCC(=O)O)c(C)o2)cc1,< 0.15 µM
5,CCC(C)NC(=O)CCc1nc(-c2ccccc2)no1 (stereo not drawn),> 79 µM (inactive)
6,CCOC(=O)CC(NC(=O)c1ccc(Br)cc1)c1ccc(F)c([N+](=O)[O-])c1 (stereo not drawn),36.8 µM (inactive)
7,CC(C)c1ccc(-c2noc(CCC(=O)NC(C)(C)C)n2)cc1,26.9 µM (inactive)
8,CCOc1ccc(-c2noc(CCC(=O)O)n2)cc1,34 µM (inactive)
9,Cc1oc(-c2ccc(OC(F)(F)F)cc2)nc1CSCC(=O)O,0.24 µM
10,CCOc1ccc(-c2nc(CSCC(=O)NC3CCC3)c(C)o2)cc1,3.23 µM
11,C#CCNC(=O)CSCc1nc(-c2ccc(OCC)cc2)oc1C,< 0.15 µM
12,COc1ccc(-c2nc(CSCC(=O)NCc3ccco3)c(C)o2)cc1,29.5 µM (inactive)
13,CCOc1ccc(-c2nc(CSCC(=O)NC3CC3)c(C)o2)cc1,0.19 µM
14,CCc1ccc(-c2nc(CSCC(=O)NC3CC3)c(-c3ccccc3)o2)cc1,> 79 µM (inactive)
15,CCNC(=O)CCc1nc(-c2cccc(OC)c2)no1,> 79 µM (inactive)
16,CC(C)(C)c1ccc(-c2noc(CCC(=O)NC3CCC3)n2)cc1,0.41 µM
17,Cc1oc(-c2ccccc2)nc1CSCC(=O)NCc1ccco1,> 79 µM (inactive)
18,CCc1ccc(-c2nc(CSCC(=O)NC3CC3)c(C)o2)cc1,0.48 µM
19,CCNC(=O)CCc1nc(-c2ccccc2C)no1,> 79 µM (inactive)
20,CCNC(=O)CCc1nc(-c2ccccc2Cl)no1,> 79 µM (inactive)
21,CCCCc1ccc(-c2noc(CCC(=O)NC(C)(C)C)n2)cc1,2.31 µM
22,CCC(C)NC(=O)CCc1nc(-c2ccc(C(C)(C)C)cc2)no1 (stereo not drawn),0.49 µM
23,CN(C)C(=O)CCc1nc(-c2ccc(C(C)(C)C)cc2)no1,41.5 µM (inactive)
24,CCN(CC)C(=O)CCc1nc(-c2ccc(C(C)(C)C)cc2)no1,58.4 µM (inactive)
25,Cc1oc(-c2ccccc2)nc1CSCC(=O)NC1CC1,> 79 µM (inactive)
26,CCNC(=O)CCc1nc(-c2ccc(OCC)cc2)no1,> 79 µM (inactive)

row,Compound,IC50
1,CCCCc1ccc(-c2noc(CCC(=O)NC)n2)cc1,0.2 µM
2,CC(C)(C)NC(=O)CCc1nc(-c2ccccc2)no1,> 79 µM (inactive)
3,CCNC(=O)CCc1nc(-c2cccc(C)c2)no1,> 79 µM (inactive)
4,CCNC(=O)CCc1nc(-c2ccccc2)no1,> 79 µM (inactive)
5,CCOc1ccc(-c2nc(CSCC(N)=O)c(C)o2)cc1,< 0.15 µM
6,CCc1ccc(-c2noc(CCC(=O)NC(C)CC)n2)cc1 (stereo not drawn),> 79 µM (inactive)
7,Cc1ccc(-c2nc(CSCC(=O)NC3CC3)c(C)o2)cc1,16.2 µM
8,O=C(CCc1nc(-c2ccccc2)no1)NC1CC1,> 79 µM (inactive)
9,CC(C)(C)c1ccc(-c2noc(CCC(=O)O)n2)cc1,0.19 µM
10,CCOc1ccc(-c2nc(CSCC(=O)N(C)C)c(C)o2)cc1,> 79 µM (inactive)
11,Cc1ccc(-c2nc(CSCC(=O)NCc3ccco3)c(C)o2)cc1,> 79 µM (inactive)
12,COC(=O)CCc1nc(-c2ccc(C(C)(C)C)cc2)no1,< 0.16 µM
13,CCCCc1ccc(-c2noc(CCC(=O)NC(C)CC)n2)cc1 (stereo not drawn),0.67 µM
14,CCOc1ccc(-c2nc(CSCC(=O)NCC3CC3)c(C)o2)cc1,1.32 µM
15,CCCOc1ccc(-c2nc(CSCC(=O)NCc3ccco3)c(C)o2)cc1,0.17 µM
16,CCOc1cccc(-c2nc(CSCC(=O)NC3CC3)c(C)o2)c1,> 79 µM (inactive)
17,Cc1oc(-c2ccc(C(F)(F)F)cc2)nc1CSCC(=O)O,0.97 µM
18,CNC(=O)CCc1nc(-c2ccccc2)no1,> 79 µM (inactive)
19,CNC(=O)CCc1nc(-c2ccc(C(C)(C)C)cc2)no1,< 0.16 µM
20,CC(C)(C)c1ccc(-c2noc(CCC(N)=O)n2)cc1,< 0.16 µM
21,CCOc1ccc(-c2nc(CSCC(=O)NC3CC3)c(-c3ccccc3)o2)cc1,> 79 µM (inactive)
22,CCOc1ccccc1-c1nc(CSCC(=O)O)c(C)o1,> 79 µM (inactive)
23,CCCOc1ccc(-c2nc(CSCC(=O)NC3CC3)c(C)o2)cc1,< 0.15 µM
24,CCC(C)NC(=O)CCc1nc(-c2ccc(C(C)C)cc2)no1 (stereo not drawn),7.96 µM
25,CCCOc1ccc(-c2nc(CSCC(=O)O)c(C)o2)cc1,< 0.15 µM
26,CCOc1ccc(-c2nc(CSCC(=O)NC(C)(C)C)c(C)o2)cc1,60.5 µM (inactive)

row,Compound,IC50
1,COc1ccc(-c2nc(CSCC(=O)NC3CC3)c(C)o2)cc1,29.2 µM (inactive)
2,CCCCOc1ccc(-c2nc(CSCC(=O)NCc3ccco3)c(C)o2)cc1,0.26 µM
3,CCNC(=O)CCc1nc(-c2ccc(C(C)(C)C)cc2)no1,0.03 µM
4,O=C(O)CCc1nc(-c2ccccc2)no1,> 79 µM (inactive)
5,CCOc1ccc(-c2nc(CSCC(=O)NC)c(C)o2)cc1,0.33 µM
6,CCNC(=O)CCc1nc(-c2ccc(CC)cc2)no1,> 79 µM (inactive)
7,CCc1ccc(-c2noc(CCC(=O)NC3CC3)n2)cc1,> 79 µM (inactive)
8,Cc1oc(-c2ccc(OC(F)(F)F)cc2)nc1CSCC(=O)NC1CC1,2.23 µM
9,CC(C)c1ccc(-c2noc(CCC(=O)NC3CC3)n2)cc1,0.26 µM
10,CNC(=O)CCc1nc(-c2ccc(C(C)C)cc2)no1,0.21 µM
11,CCOc1ccccc1-c1nc(CSCC(=O)NC2CC2)c(C)o1,> 79 µM (inactive)
12,CCOc1ccc(-c2nc(CSCC(=O)NCc3ccco3)c(C)o2)cc1,0.21 µM
13,CC(C)Nc1ccc(C(CC(=O)O)NC(=O)c2ccccc2)cc1[N+](=O)[O-] (stereo not drawn),> 79 µM (inactive)
14,COc1ccc(C(=O)Nc2ccc3[nH]c(-c4cccc(OC)c4)cc(=O)c3c2)cc1,> 79 µM (inactive)
15,CCCCOc1ccc(-c2nc(CSCC(=O)O)c(C)o2)cc1,0.18 µM
16,CCc1ccc(-c2noc(CCC(=O)NC(C)(C)C)n2)cc1,> 79 µM (inactive)
17,Cc1oc(-c2ccc(C(F)(F)F)cc2)nc1CSCC(=O)NC1CC1,15.7 µM
18,CC(C)(C)c1ccc(-c2noc(CCC(=O)NC3CC3)n2)cc1,0.06 µM
19,CCc1ccc(-c2nc(CSCC(=O)NCc3ccco3)c(C)o2)cc1,49.4 µM (inactive)
20,CCCCc1ccc(-c2noc(CCC(=O)NC3CC3)n2)cc1,0.21 µM
21,CCCCOc1ccc(-c2nc(CSCC(=O)NC3CC3)c(C)o2)cc1,0.24 µM
22,CCOc1ccc(-c2nc(CSCC(=O)N3CCOCC3)c(C)o2)cc1,> 79 µM (inactive)
23,CCCCc1ccc(-c2noc(CCC(=O)NCC)n2)cc1,0.22 µM
24,COc1cccc(-c2cc(=O)c3cc(NC(=O)c4ccccc4)ccc3[nH]2)c1,> 79 µM (inactive)
25,CCNC(=O)CCc1nc(-c2cccc(F)c2)no1,> 79 µM (inactive)
26,CCc1ccc(-c2noc(CCC(=O)NC)n2)cc1,> 79 µM (inactive)
